The text below walks through data of ChEMBL document CHEMBL4411278, “Discovery of potent and selective inhibitors of the Escherichia coli M1-aminopeptidase via multicomponent solid-phase synthesis of tetrazole-peptidomimetics” (Eur J Med Chem, 2019).

pIC50: −log10 of the molar value. Calls of active or inactive are those of the source. No cut-off for these calls is given here.

The nature of data set [1]: (§1) Inhibition of recombinant Escherichia coli M1 aminopeptidase using Leu-pNA as substrate preincubated for 15 mins followed by substrate addition. The essentials: (§2)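 Recombinant ePepN (partially purified by ion exchange) or porcine kidney cortex microsomal APN was pre-incubated 15 min at 25°C with inhibitor in DMSO (final ≤2% v/v), then 75 μM Leu-pNA (~1 KMapp) was added. Buffer was 50 mM Tris-HCl pH 8.0. A405 was read every 15 s for 3 min. Doses were double serial dilutions over 0.781–100 μM, and IC50 came from a logistic fit of residual activity (vi/v0); at least triplicate.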

The test system of data set [2] is Escherichia coli. The data set is described as §1. The essentials:
as §2

Data set [3] deals with Escherichia coli. The data set is described as follows: Reversible inhibition of recombinant Escherichia coli M1 aminopeptidase using Leu-pNA as substrate preincubated for 15 mins followed by substrate addition. The essentials:
as §2

Data set [4] relates to Escherichia coli. In words: Growth inhibition of Escherichia coli BL21 up to 100 uM after 3 to 20 hrs by spectrophotometric analysis. The data set is classed as functional, organism-based. The essentials: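 E. coli BL21 was inoculated at 1% from an overnight culture into LB. Compounds were added at eight concentrations (0.781–100 μM) from DMSO serial dilutions, with DMSO and 200 μg/mL ampicillin controls; four replicates. Plates were held at 37°C and raised to 42°C at 6 h. A595 was read at 0, 3, 6 and 20 h and normalized to the DMSO control (100% growth).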

Data set [5] is described as follows: Cytotoxicity against mouse P3X63Ag assessed as reduction in cell viability at 50 uM after 3 hrs by MTT assay relative to control. The gist of the method:
(§3)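 P3X63Ag murine myeloma cells were grown in DMEM-F12 with 10% FCS at 37°C, 5% CO2. For the assay they were plated in serum-free DMEM-F12 and exposed to compounds for 3, 6 or 20 h. After a PBS wash, cells got MTT for 3 h and crystals were dissolved in DMSO. Absorbance was read at 450 nm (620 nm reference), and viability calculated as 100×At/Ac versus untreated cells.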

A short description of data set [6]: Cytotoxicity against mouse P3X63Ag assessed as reduction in cell viability at 50 uM after 6 hrs by MTT assay relative to control. The gist of the method:
as §3

The nature of data set [7]: Inhibition of M1 aminopeptidase in porcine kidney cortex microsomes using Leu-pNA as substrate preincubated for 15 mins followed by substrate addition. Also on record: species or system Sus scrofa.
Data set [8] can be described thus: Selectivity index, ratio of IC50 for M1 aminopeptidase in porcine kidney cortex microsomes to IC50 for recombinant Escherichia coli M1 aminopeptidase.
Data set [9] can be described thus: Haemolytic activity in human erythrocytes assessed as induction of hemolysis at 100 uM after 20 hrs relative to control. The data set is classed as cell-based, Erythrocyte. The following applies: read-out: Activity. The essentials:
(§4)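 Fresh human red blood cells were washed and resuspended in 145 mM NaCl, 10 mM Tris-HCl pH 7.4, adjusted so full lysis with Na2CO3 gives A540 ≈0.7. Cells were incubated with compounds for 3, 6 or 20 h, with untreated and 1% DMSO controls. Supernatant haemoglobin was measured after centrifugation.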

For data set [10], the system named is Erythrocyte. The data set is described as follows: Haemolytic activity in human erythrocytes assessed as induction of hemolysis after 3 hrs. Type of data set: cell-based. The gist of the method:
as §4

In data set [11] the test system is Erythrocyte. The data set is described as follows: Haemolytic activity in human erythrocytes assessed as induction of hemolysis after 6 hrs. Type of data set: cell-based. The essentials:
as §4

Data set [12] deals with Erythrocyte. The data set is described as follows: Haemolytic activity in human erythrocytes assessed as induction of hemolysis after 20 hrs. Type of data set: cell-based. The essentials: as §4
The nature of data set [13]: Cytotoxicity against mouse P3X63Ag assessed as reduction in cell viability at 50 uM after 20 hrs by MTT assay relative to control. The gist of the method:
as §3

Data set [14] in a line: Cytotoxicity against mouse P3X63Ag assessed as reduction in cell viability after 3 hrs by MTT assay. The essentials: as §3
Data set [15] can be described thus: Cytotoxicity against mouse P3X63Ag assessed as reduction in cell viability after 6 hrs by MTT assay. The essentials:
as §3

The nature of data set [16]: Cytotoxicity against mouse P3X63Ag assessed as reduction in cell viability after 20 hrs by MTT assay. The essentials: as §3
Data set [17] can be described thus: (§5) Inhibition of recombinant Escherichia coli M1 aminopeptidase using Leu-pNA as substrate preincubated for 45 mins followed by substrate addition. The following applies: in the assay text read “15 mins” for “45 mins”. The essentials: (§6)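 The time to reach inhibition equilibrium was tested by pre-incubating recombinant ePepN with inhibitor for 5, 10, 15, 30 or 45 min at 25°C. Residual activity was then measured on 75 μM Leu-pNA in 50 mM Tris-HCl pH 8.0, reading A405 continuously against a DMSO control.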

Data set [18] concerns Escherichia coli. The data set is described as §5. The gist of the method:
as §6

Data set [19] deals with Escherichia coli. In words: Reversible inhibition of recombinant Escherichia coli M1 aminopeptidase using Leu-pNA as substrate preincubated for 45 mins followed by substrate addition. The settings on record: in the assay text read “15 mins” for “45 mins”. The gist of the method:
as §6

Data set [20] relates to Escherichia coli. The data set is described as follows: Noncompetitive inhibition of recombinant Escherichia coli M1 aminopeptidase assessed as Km for substrate at 1.56 uM using Leu-pNA as substrate preincubated for 15 mins followed by substrate addition by Lineweaver-Burk double reciprocal plot analysis (reference value: 120 umol/L).
In data set [21] the test system is Escherichia coli. The data set is described as follows: Noncompetitive inhibition of recombinant Escherichia coli M1 aminopeptidase assessed as Km for substrate at 6.25 uM using Leu-pNA as substrate preincubated for 15 mins followed by substrate addition by Lineweaver-Burk double reciprocal plot analysis (reference value: 120 umol/L).
In data set [22] the test system is Escherichia coli. The data set is described as follows: Noncompetitive inhibition of recombinant Escherichia coli M1 aminopeptidase assessed as Km for substrate at 3.125 uM using Leu-pNA as substrate preincubated for 15 mins followed by substrate addition by Lineweaver-Burk double reciprocal plot analysis (reference value: 120 umol/L).
Data set [23] concerns Escherichia coli. In words: Noncompetitive inhibition of recombinant Escherichia coli M1 aminopeptidase assessed as Vmax for substrate at 1.56 uM using Leu-pNA as substrate preincubated for 15 mins followed by substrate addition by Lineweaver-Burk double reciprocal plot analysis (reference value: 125 10^-3OD/min).
Data set [24] has as its system Escherichia coli. The data set is described as follows: Noncompetitive inhibition of recombinant Escherichia coli M1 aminopeptidase assessed as Vmax for substrate at 6.25 uM using Leu-pNA as substrate preincubated for 15 mins followed by substrate addition by Lineweaver-Burk double reciprocal plot analysis (reference value: 125 10^-3OD/min).
In data set [25] the test system is Escherichia coli. In words: Noncompetitive inhibition of recombinant Escherichia coli M1 aminopeptidase assessed as Vmax for substrate at 3.125 uM using Leu-pNA as substrate preincubated for 15 mins followed by substrate addition by Lineweaver-Burk double reciprocal plot analysis (reference value: 125 10^-3OD/min).

With `O=C(O)[C@H](Cc1ccccc1)NC(c1ccco1)c1nnnn1C1CCCCC1` (stereo not given in full), the pIC50 in data set [1] was 4.39. Further, the inhibition entry in data set [2] was “Dose-dependent effect”. Also, the inhibition entry in data set [3] is “Active”.

As for `O=C(O)[C@H](Cc1c[nH]c2ccccc12)NC(c1ncc[nH]1)c1nnnn1C1CCCCC1` (stereo not given in full), in [1], the pIC50 was 4.32. Moreover, in [2], the inhibition entry was “Dose-dependent effect”. Further, the inhibition entry in data set [3] was “Active”.

Turning to `CC(C)[C@H](NC(c1ncc[nH]1)c1nnnn1C1CCCCC1)C(=O)O` (stereo not given in full), in data set [1], the negative-log IC50 (pIC50) is 3.90. The inhibition entry in data set [2] was “Dose-dependent effect”. For the same compound, the inhibition entry in data set [3] is “Active”.

In the case of `COc1ccc(C(N[C@@H](Cc2c[nH]c3ccccc23)C(=O)O)c2nnnn2C2CCCCC2)cc1` (stereo not given in full), the pIC50 in data set [1] was 3.20. For the same compound, the inhibition entry in data set [2] is “Dose-dependent effect”. Moreover, the inhibition result in [3] was “Active”.

In the case of `COc1ccc(C(N[C@H](C(=O)O)C(C)C)c2nnnn2CCCc2ccccc2)cc1` (stereo not given in full), the negative-log IC50 (pIC50) in data set [1] is 3.80. Moreover, the inhibition entry in data set [2] was “Dose-dependent effect”. In addition, the inhibition result in data set [3] was “Active”.

Take `O=C(O)[C@H](Cc1c[nH]c2ccccc12)NCc1nnnn1C1CCCCC1`: in data set [1], the pIC50 is 3.96. Besides, in data set [2], the inhibition entry was “Dose-dependent effect”. In addition, in data set [3], the inhibition entry is “Active”.

In the case of `COc1ccc(C(N[C@@H](Cc2c[nH]c3ccccc23)C(=O)O)c2nnnn2Cc2ccccc2)cc1` (stereo not given in full), the pIC50 in [1] is 5.14. In addition, the inhibition entry in [2] was “Dose-dependent effect”. Moreover, the inhibition result in [3] was “Active”.

For the compound `CC(C)[C@H](NCc1nnnn1Cc1ccccc1)C(=O)O`, in [1], the pIC50 is 4.33. Further, in data set [2], the inhibition entry was “Dose-dependent effect”. Further, in [3], the inhibition entry is “Active”.

Take `COc1ccc(C(N[C@H](C(=O)O)C(C)C)c2nnnn2Cc2ccccc2)cc1` (stereo not given in full): the pIC50 in data set [1] is below 3.00. Also, the “growth inhibition (GI)” value in data set [4] was “inactive”.

As for `CC(C)[C@H](NCc1nnnn1CCCc1ccccc1)C(=O)O`, the pIC50 in [1] is 3.77. Also, in [2], the inhibition result was “Dose-dependent effect”. Besides, the inhibition entry in data set [3] is “Active”.

On to `CC(C)[C@H](NC(c1cccnc1)c1nnnn1C1CCCCC1)C(=O)O` (stereo not given in full), for which the pIC50 in data set [1] was 4.57. Further, the inhibition entry in [2] is “Dose-dependent effect”. In addition, the inhibition result in [3] was “Active”.

For the compound `CC(C)[C@H](NC(c1ncc[nH]1)c1nnnn1CCCc1ccccc1)C(=O)O` (stereo not given in full), in data set [1], the pIC50 was 3.33. Besides, in data set [2], the inhibition result was “Dose-dependent effect”. Besides, in data set [3], the inhibition result was “Active”.

With `O=C(O)[C@H](Cc1c[nH]c2ccccc12)NC(c1ccco1)c1nnnn1C1CCCCC1` (stereo not given in full), the values for the Activity entry in data set [5], in data set [6] and in [13] were “<= 60%”, “<= 50%” and “<= 50%”, respectively. Besides, the pIC50 is 5.66 in data set [1]; 2.70 in [7]; below 4.00 in [14]; below 4.00 in data set [15]; 4.00 in data set [16]. The inhibition entry in [2] was “Dose-dependent effect”. In addition, the Ratio IC50 in data set [8] is 909. Besides, the hemolysis at 20 h, 100 µM in [9] came out at 40%. In addition, the HC20 in [10] was found to be 80 µM; in data set [11], 70 µM; in [12] it was 55 µM. Besides, the “growth inhibition (GI)” value in data set [4] is “inactive”. Besides, the inhibition result in data set [3] is “Active”.

Take `O=C(O)[C@H](Cc1c[nH]c2ccccc12)NC(c1cccnc1)c1nnnn1C1CCCCC1` (stereo not given in full): the pIC50 in data set [1] was 4.66. Besides, the inhibition entry in data set [2] is “Dose-dependent effect”. Also, the inhibition entry in data set [3] was “Active”.

Turning to `O=C(O)[C@H](Cc1ccccc1)NC(c1ccco1)c1nnnn1Cc1ccccc1` (stereo not given in full), the pIC50 in data set [1] was 4.77. The inhibition result in [2] was “Dose-dependent effect”. Further, the inhibition result in [3] was “Active”.

With `CC(C)C[C@H](NC(=O)[C@@H](O)[C@H](N)Cc1ccccc1)C(=O)O` [UBENIMEX], the pIC50 in data set [1] was 5.15. Also, the “growth inhibition (GI)” value in data set [4] was “inactive”.

For the compound `O=C(O)[C@H](Cc1c[nH]c2ccccc12)NC(c1ncc[nH]1)c1nnnn1Cc1ccccc1` (stereo not given in full), the pIC50 in data set [1] was 4.60. Moreover, the inhibition result in data set [2] was “Dose-dependent effect”. In addition, the inhibition result in data set [3] was “Active”.

In the case of `CC(C)[C@H](NC(c1ncc[nH]1)c1nnnn1Cc1ccccc1)C(=O)O` (stereo not given in full), in data set [1], the pIC50 is 4.15. Also, the inhibition result in [2] was “Dose-dependent effect”. In addition, in data set [3], the inhibition entry is “Active”.

Take `O=C(O)[C@H](Cc1ccc(OCc2ccccc2)cc1)NCc1nnnn1C1CCCCC1`: the pIC50 in data set [1] was 4.36. Also, the inhibition entry in [2] was “Dose-dependent effect”. In [3], the inhibition result is “Active”.

Take `O=C(O)[C@H](Cc1c[nH]c2ccccc12)NC(c1ccco1)c1nnnn1Cc1ccccc1` (stereo not given in full): the pIC50 in [7] was 2.21; in [17] it was 6.59; in data set [14], below 4.00; in [15], below 4.00; in [16], below 4.00. In addition, in data set [8], the Ratio IC50 was found to be 23500. Besides, the inhibition result in [18] is “Dose-dependent effect”. Besides, the hemolysis at 20 h, 100 µM in [9] was determined as 15%. In addition, the HC20 in data set [10], in data set [11] and in data set [12] was above 100 µM in each case. The “growth inhibition (GI)” value in data set [4] was “inactive”. Also, the inhibition result in data set [19] is “Active”. The Km in data set [20] was 71.3 µM; in data set [21], 61.4 µM; in data set [22] it was 69.3 µM. Moreover, the Vmax stood at 45.5 mOD/min in [23], 23.3 mOD/min in [24] and 34.5 mOD/min in data set [25].

Turning to `COc1ccc(C(N[C@H](C(=O)O)C(C)C)c2nnnn2C2CCCCC2)cc1` (stereo not given in full), the pIC50 in data set [1] is 4.05. Besides, the inhibition entry in data set [2] was “Dose-dependent effect”. In addition, in data set [3], the inhibition result was “Active”.
